# Measurements reported in ChEMBL document CHEMBL3734704, “Synthesis and Biological Evaluation of Novel Bouchardatine Derivatives as Potential Adipogenesis/Lipogenesis Inhibitors for Antiobesity Treatment” (J Med Chem, 2015).
# The source made the active and inactive calls. The rule behind the calls is not given here.
# What was measured:
# [1] = Cytotoxicity against mouse 3T3L1 cells preadipocytes assessed as cell viability at 1 to 10 uM for 24, 48 and 72 hrs by LDH release assay relative to control; conditions: 3T3-L1 preadipocyte cells
# [2] = Downregulation of C/EBP delta mRNA level in mouse 3T3L1 cells at 0.3 to 3 uM after 24 hrs by RT-PCR analysis; format: functional, cell-based; conditions: 3T3-L1
# Outline: (§1)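 3T3-L1 preadipocytes in adipogenic cocktail with compound (0.3-3.0 µM; 3 µM for the 2 h and 24 h time course). Total RNA extracted, cDNA made from 1 µg RNA with oligo primer, then PCR: 95 °C 10 min, 35 cycles of 95 °C 30 s, annealing 45 s, 72 °C 1 min, final 72 °C 10 min. Normalized to actin; n = 3.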
# [3] = Downregulation of C/EBP alpha mRNA level in mouse 3T3L1 cells at 3 uM after 24 hrs by RT-PCR analysis; format: functional, cell-based; conditions: 3T3-L1
# Outline: as §1
# 3T3-L1 [4] = assay: Induction of apoptosis in mouse 3T3L1 cells assessed as viable cells at 3 uM after 24 hrs by annexin-V-FITC and PI staining based flow cytometry (reference value: 98.95%); format: functional; conditions: 3T3-L1, 24 h, read-out: Activity
# [5] = Cell cycle arrest in mouse 3T3L1 cells assessed as number of cells at S phase at 0.3 uM after 24 hrs by flow cytometry (reference value: 18.1%); format: functional, cell-based; conditions: 3T3-L1
# [6] = Downregulation of SREBP-1c mRNA level in mouse 3T3L1 cells at 3 uM after 24 hrs by RT-PCR analysis; format: functional, cell-based; conditions: 3T3-L1
# Outline: as §1
# 3T3-L1 [7] = assay: Induction of apoptosis in mouse 3T3L1 cells assessed as early apoptotic cells at 3 uM after 24 hrs by annexin-V-FITC and PI staining based flow cytometry (reference value: 0.56%); format: functional
# [8] = molecular target: T1, Serine/threonine-protein kinase STK11 (Mus musculus) (UniProt Q9WTK7); assay: Activation of LKB1-mediated ACC in mouse 3T3L1 cells assessed as increase in phophorylated ACC level at 3 uM by western blot analysis; format: cell-based; conditions: 3T3-L1, TDE = time-dependent effect
# T1 sequence (whole entry): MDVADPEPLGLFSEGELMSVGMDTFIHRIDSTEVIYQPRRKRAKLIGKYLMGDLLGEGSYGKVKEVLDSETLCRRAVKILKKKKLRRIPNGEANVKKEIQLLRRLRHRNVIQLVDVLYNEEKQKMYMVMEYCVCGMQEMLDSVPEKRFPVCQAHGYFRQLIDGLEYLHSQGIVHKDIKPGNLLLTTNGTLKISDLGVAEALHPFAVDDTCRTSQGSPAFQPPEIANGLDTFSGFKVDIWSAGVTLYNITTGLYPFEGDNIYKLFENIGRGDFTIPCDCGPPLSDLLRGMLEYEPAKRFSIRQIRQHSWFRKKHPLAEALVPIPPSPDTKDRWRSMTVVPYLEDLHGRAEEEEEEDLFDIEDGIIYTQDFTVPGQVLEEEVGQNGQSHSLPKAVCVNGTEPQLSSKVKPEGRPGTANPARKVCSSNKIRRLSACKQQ
# Outline: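 3T3-L1 preadipocytes held in adipogenic cocktail with or without compound at 3 µM, time course (10 min, 2 h, 24 h) during differentiation. Lysis in RIPA with protease/phosphatase inhibitors, SDS-PAGE, PVDF, BSA block, primary antibody 16 h at 4 °C, HRP secondary. Bands normalized to GAPDH, with the 10 min DMSO group set as 100%; n = 3.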
# [9] = Cell cycle arrest in mouse 3T3L1 cells assessed as number of cells at G2/M phase at 1 uM after 24 hrs by flow cytometry (reference value: 37.2%); format: functional, cell-based; conditions: 3T3-L1
# 3T3-L1 [10] = assay: Induction of apoptosis in mouse 3T3L1 cells assessed as late apoptotic cells at 1 uM after 24 hrs by annexin-V-FITC and PI staining based flow cytometry (reference value: 0.03%); format: functional
# [11] = Downregulation of CaMKKalpha expression in mouse 3T3L1 cells by western blot analysis; format: functional, cell-based; conditions: 3T3-L1
# 3T3-L1 [12] = assay: Induction of apoptosis in mouse 3T3L1 cells assessed as viable cells at 1 uM after 24 hrs by annexin-V-FITC and PI staining based flow cytometry (reference value: 98.95%); format: functional; conditions: 3T3-L1, 24 h, read-out: Activity
# 3T3-L1 [13] = assay: Inhibition of cell differentiation in mouse 3T3L1 cells assessed as delayed time point of cell contact inhibition at 0.5 uM for 9 days; format: functional
# Outline: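 3T3-L1 preadipocytes were induced to differentiate (IBMX/dexamethasone/insulin for 3 days, then insulin) with compound added from day 0 at 0.5 or 5 µM; DMSO vehicle served as control. Cells were collected and counted every day to follow proliferation and to find when contact inhibition resumed.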
# 3T3-L1 [14] = assay: Induction of apoptosis in mouse 3T3L1 cells assessed as viable cells at 0.3 uM after 24 hrs by annexin-V-FITC and PI staining based flow cytometry (reference value: 98.95%); format: functional; conditions: 3T3-L1, 24 h, read-out: Activity
# [15] = Cell cycle arrest in mouse 3T3L1 cells assessed as number of cells at G2/M phase at 3 uM after 24 hrs by flow cytometry (reference value: 37.2%); format: functional, cell-based; conditions: 3T3-L1
# HepG2 [16] = assay: Decrease in cholesterol level in human HepG2 cells at 1 uM after 24 hrs by […] assay in presence of 0.5 mM oleic acid sodium; format: functional
# Outline: (§2)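 HepG-2 cells seeded, then after 24 h exposed to 0.5 mM oleic acid sodium plus compound (1 µM; dose series up to 10 µM) for 24 h, DMSO vehicle. Cells lysed in 0.2% Triton X-100 for 1 h, sonicated, centrifuged. Triglyceride measured by GPO-POD kit and cholesterol by kit, both normalized to BCA protein; n = 3.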
# [17] = Decrease in triglyceride level in mouse 3T3L1 cells at 1 uM measured during 3 to 6 days by oil red O staining based microscopic analysis; format: functional, cell-based; conditions: 3T3-L1
# Outline: (§3)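 3T3-L1 cells given 1 µM compound during day 0-3, 0-6, 0-9, 3-6, 3-9 or 6-9 of differentiation. On Day 9, intracellular lipid measured by TG assay (Triton lysate, GPO-POD kit, per protein) and by Oil Red O staining with microscopy; n = 3.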
# [18] = Cell cycle arrest in mouse 3T3L1 cells assessed as number of cells at G2/M phase at 0.3 uM after 24 hrs by flow cytometry (reference value: 37.2%); format: functional, cell-based; conditions: 3T3-L1
# [19] = Downregulation of SREBP-1c mRNA level in mouse 3T3L1 cells at 0.3 to 3 uM after 24 hrs by RT-PCR analysis; format: functional, cell-based; conditions: 3T3-L1
# Outline: as §1
# HepG2 [20] = assay: Decrease in triglyceride level in human HepG2 cells after 24 hrs by GPO-POD assay in presence of 0.5 mM oleic acid sodium; format: functional, cell-based
# Outline: as §2
# 3T3-L1 [21] = assay: Induction of apoptosis in mouse 3T3L1 cells assessed as late apoptotic cells at 3 uM after 24 hrs by annexin-V-FITC and PI staining based flow cytometry (reference value: 0.03%); format: functional
# HepG2 [22] = assay: Decrease in triglyceride level in human HepG2 cells at 10 uM after 24 hrs by GPO-POD assay in presence of 0.5 mM oleic acid sodium; format: functional
# Outline: as §2
# 3T3-L1 [23] = assay: Decrease in lipid droplet accumulation in mouse 3T3L1 cells at 1 uM measured during 0 to 3,0 to 6,0 to 9, 3 to 6, 3 to 9 and 6 to 9 days by oil red O staining based microscopic analysis; format: functional, cell-based
# Outline: as §3
compound,measurement,setting,value
O=Cc1c(-c2nc(NCCN3CCCC3)c3ccccc3n2)[nH]c2ccccc12,"viability at 72 h, 10 µM",[1],83%
same,inhibition,[2],Active
same,inhibition,[3],Active
same,viability at 3 µM,3T3-L1 [4],97.7%
same,Activity,[5],6.4%
same,inhibition,[6],Active
same,Activity,3T3-L1 [7],0.39%
same,Activity,[8],tde
same,Activity,[9],46.9%
same,Activity,3T3-L1 [10],0.25%
same,inhibition,[11],Active
same,viability at 1 µM,3T3-L1 [12],98%
same,Time,3T3-L1 [13],6 days
same,viability at 0.3 µM,3T3-L1 [14],96.5%
same,Activity,[15],57.9%
same,inhibition (INH),HepG2 [16],<10%
same,inhibition,[17],80%
same,Activity,[18],40.2%
same,inhibition,[19],Active
same,inhibition,HepG2 [20],Dose-dependent effect
same,Activity,3T3-L1 [21],0.42%
same,inhibition (INH),HepG2 [22],32%
same,inhibition,3T3-L1 [23],Active
